Experiment: Toxicity liver stage against HepG2, at 10uM
Assay type: cell-based
Parameters: test concentration 10 uM, cell line HepG2-A16-CD81EGFP
Conditions: human, HepG2-A16-CD81EGFP cells; read-out: INHIBITION
Method in brief: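 Uninfected HepG2-A16-CD81EGFP cells, 3 × 10^3 per well, 1536-well, plated on prespotted compound at 10 μM final, parasite-free screening media added to match infected plates; puromycin 10 μM positive, DMSO 0.5% negative; run in parallel with 48 h PbLuc assay at 37 °C, 5% CO2; viability by CellTiter-Glo luminescence, normalized to controls.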

Going from `O=S(=O)(NCc1cn2ccccc2n1)N1CCOCC1` to `COc1ccc(C(=O)NCc2cccnc2N2CCOCC2)o1`, the cytotoxicity at 10 µM rises from 2.69% to 3.1%.

Compared with `CC(C)(C)c1coc([C@@H]2COCCN2Cc2ccccn2)n1`, `Cn1cc(C2CCCN2Cc2csc(-c3ccccc3)n2)cn1` (stereo unspecified) is higher in cytotoxicity at 10 µM: -4.04% for the first, -2.48% for the second.

Going from `COc1ccc(CNC[C@H]2COCc3nc4cc(F)ccc4n32)cc1` to `CN1CCOC(CNCc2ccc(OCc3ccccn3)cc2)C1` (stereo unspecified), the cytotoxicity at 10 µM falls from 1.52% to -13.4%.

Compared with `O[C@@H]1C[C@@H](c2nc(Cc3ccccc3)no2)N(CC2CC2)C1`, `Cc1[nH]c(=O)[nH]c(=O)c1CN1CCCC(CCc2ccccc2)C1` (stereo unspecified) is lower in cytotoxicity at 10 µM: -3.5% for the first, -11.4% for the second.

Going from `COCCn1ccc(=O)c(OCC(=O)Nc2cccc(OC)c2)c1C` to `COCCn1ccc(=O)c(OCC(=O)Nc2ccc(OC)c(Cl)c2)c1C`, the cytotoxicity at 10 µM rises from -2.74% to 5.36%.

Compared with `Cn1nnc2c(N3CC(C(=O)NCc4cccs4)C3)ncnc21`, `Cc1nn(C)c2c(NCCn3cccn3)ncnc12` is lower in cytotoxicity at 10 µM: 4.29% for the first, -1.26% for the second.

First: CC(=O)N1CCC2(CC1)C(=O)N(c1cccnc1)c1ccc(F)cc12
Second: O=C(C1CC=CC1)N1CCC2(CCC(=O)N2Cc2cccc(F)c2)CC1
The cytotoxicity at 10 µM of the first is higher: 10.6% for the first, -3.2% for the second.

Compared with `O=C1[C@@H]2CCN(CC3CCOCC3)C[C@@H]2OCCN1c1ccccc1`, `c1ccc(-n2cc(CN3CCCC(Cn4cncn4)C3)nn2)cc1` (stereo unspecified) is higher in cytotoxicity at 10 µM: -5.21% for the first, 1.52% for the second.

Going from `CC(C)C(=O)N1CC[C@@H]2CN(Cc3ccncc3)S(=O)(=O)[C@@H]2CC1` to `CCCN1CCC(NCc2ccncc2)CC1`, the cytotoxicity at 10 µM falls from 5.38% to -6.79%.

Compared with `CN1CCN(C(=O)c2n[nH]c3c2CCN(Cc2nccs2)C3)CC1`, `CCn1c(N)nc2cc(C(=O)N3CCN(c4nccs4)CC3)cnc21` is higher in cytotoxicity at 10 µM: -143% for the first, -17.2% for the second.

Compared with `Cc1nccc([C@@H]2C[C@@H]3CCN(S(=O)(=O)C4CC4)C[C@H]3O2)n1`, `Cc1ccoc1C(=O)N1CC[C@@H]2O[C@@H](C)C[C@H]2C1` is higher in cytotoxicity at 10 µM: -5.9% for the first, 2.26% for the second.

First: O=C1NCC[C@]12CN(Cc1ccoc1)C[C@H]2c1ccccc1
Second: O=C1Nc2ccccc2CC12CCCN2Cc1ccc(F)cc1 (stereo unspecified)
The cytotoxicity at 10 µM of the first is lower: 4.55% for the first, 10.5% for the second.

Going from `Cc1c(Br)c(C(=O)NC(C)c2ccccc2)nn1C` (stereo unspecified) to `Cc1nn(C)c(C)c1C(C)NCc1ccc(OC(C)C)cc1` (stereo unspecified), the cytotoxicity at 10 µM rises from -4.34% to 15.3%.

Compared with `N#Cc1ccc(C2CC(=O)Nc3c(C(=O)O)nsc32)cc1` (stereo unspecified), `Cc1nn(C)c(Cl)c1C1CCCN1C(=O)c1cccc(C#N)c1` (stereo unspecified) is lower in cytotoxicity at 10 µM: 3.02% for the first, -22% for the second.

Compared with `CCN(CC)CCCNCc1cc2cccc(C)c2[nH]c1=O`, `Cc1ccc2[nH]c(=O)c(CNCCCN3CCOCC3)cc2c1` is lower in cytotoxicity at 10 µM: -7.06% for the first, -14.9% for the second.

Compared with `CN(C)c1nccc(C2CCN(C(=O)CO)CC2)n1`, `Cc1ccoc1C(=O)N1CCC(n2cc(CO)nn2)CC1` is higher in cytotoxicity at 10 µM: -23.6% for the first, -1.52% for the second.

Going from `CC(C)(C)c1nc(CN(CCO)Cc2cc(Br)ccc2F)no1` to `CC(C)(C)c1nc(CN2CCCC2Cn2cncn2)no1` (stereo unspecified), the cytotoxicity at 10 µM falls from 8.52% to 1.93%.

First: CS(=O)(=O)Cc1ccc(OCc2ccc(F)cc2)cc1
Second: CC(=O)c1cc(CC(=O)NCc2ccc(F)cc2)cs1
The cytotoxicity at 10 µM of the first is higher: 22.9% for the first, -18.7% for the second.

Compared with `COCC(=O)N1CCN(Cn2nc(C)c(Br)c2C)CC1`, `CCc1[nH]ncc1C(=O)N1CCCN(Cc2cnn(C)c2)CC1` is higher in cytotoxicity at 10 µM: 0.633% for the first, 1.71% for the second.

Compared with `N#Cc1cc(C#N)c(SCCC(=O)Nc2ccc(F)cc2)nc1N`, `CC(CO)Nc1ccc(-c2nc(Cc3ccc(F)cc3)no2)cn1` (stereo unspecified) is lower in cytotoxicity at 10 µM: 4.89% for the first, -11.9% for the second.

First: Cc1cc(C)cc(C(=O)NCCS(=O)(=O)N2CCSCC2)c1
Second: Cc1ccc(-c2nc(C(=O)N3CCCCC3CNS(C)(=O)=O)cs2)cc1 (stereo unspecified)
The cytotoxicity at 10 µM of the first is lower: -12.5% for the first, -2.14% for the second.

Going from `OCCOc1ccc(NCc2cccc3cccnc23)cn1` to `c1cnc(NCc2cncc3c2CCN(Cc2cccs2)C3)nc1`, the cytotoxicity at 10 µM rises from -3.24% to 7.33%.

First: N#Cc1ccc(SCCOCCO)c(F)c1
Second: Cc1ccc(C)c(OCCN(C)C(=O)CCc2cn[nH]c2)c1
The cytotoxicity at 10 µM of the first is lower: 0.513% for the first, 1.69% for the second.

Compared with `CC(C)N(Cc1ccccc1)Cc1nnsc1Cl`, `CC(C)n1cnnc1CN(C)Cc1cnc(-c2ccccn2)nc1` is higher in cytotoxicity at 10 µM: -9.44% for the first, 11.9% for the second.

Compared with `CCN1CCN(c2ccc(F)cc2C(C)NCc2nc(C)no2)CC1` (stereo unspecified), `Cc1cccc(N2CCN(C(=O)NC(C)c3nncn3C)CC2)c1` (stereo unspecified) is higher in cytotoxicity at 10 µM: -17.9% for the first, -6.13% for the second.

Compared with `CN(CC(=O)N1CCN(c2ccccn2)CC1)c1ccc(Cl)cn1`, `O=C(c1ccncc1)N1CCn2c(nnc2-c2ccccc2)C1` is higher in cytotoxicity at 10 µM: -2.3% for the first, 4.45% for the second.

Going from `Cc1ccsc1C(=O)N1CCC(Nc2cccnc2)CC1` to `CC1CCCN(Cc2cccc(C(=O)Nc3nccs3)c2)C1` (stereo unspecified), the cytotoxicity at 10 µM rises from -136% to -5.68%.

First: CN(C)C(=O)Cc1ccc(NC(=O)NC2CCCC2)cc1
Second: CCNC(=O)[C@@H]1CCCN1[C@@H](C(=O)NC)c1ccccc1OC
The cytotoxicity at 10 µM of the first is higher: -1.92% for the first, -4.51% for the second.

Compared with `CCn1cc(C(=O)Nc2ccc(C)cc2C(=O)OC)cn1`, `Cc1cccc(C)c1NC(=O)CCNC(=O)c1ccoc1` is lower in cytotoxicity at 10 µM: 5.47% for the first, 3.03% for the second.

Compared with `CC(C)c1nnc(NC(=O)c2cccc(OCC(F)(F)F)n2)[nH]1`, `Cc1nc(C)c(C(=O)NCCNc2ncccc2C(F)(F)F)s1` is lower in cytotoxicity at 10 µM: -1.26% for the first, -3.08% for the second.

Going from `Cc1cccc(-c2c[nH]c(C3CCCN3C(=O)c3cc(C)n[nH]3)n2)c1` (stereo unspecified) to `Cc1cnn(CC2CCCN2C(=O)c2cc(C)nc3[nH]nc(C)c23)c1` (stereo unspecified), the cytotoxicity at 10 µM falls from 4% to -12.4%.

Going from `N#CCCN(Cc1cccnc1)C(=O)c1cccc(-n2cnnn2)c1` to `O=C(c1cccnc1-n1cncn1)N1CCc2ccccc2C1`, the cytotoxicity at 10 µM falls from 2.99% to -13.9%.

Going from `CN(Cc1nnnn1C1CC1)c1cccc2ccccc12` to `CCc1nc(Cn2nc(C3CCNCC3)n(-c3ccccc3)c2=O)cs1`, the cytotoxicity at 10 µM falls from 8.38% to -1.22%.

Going from `CC1(C)Oc2ccc(NC(=O)c3ccc(=O)[nH]n3)cc2O1` to `COc1cccc(NC(=O)c2cc3c([nH]c2=O)CCCC3=O)c1`, the cytotoxicity at 10 µM falls from 10.1% to -3.35%.

Going from `CC(O)CN1CCC(CN(C)C(=O)NC2CC2)CC1` (stereo unspecified) to `CCCN1CCC(CC(=O)NCCc2nc(C)cc(C)n2)CC1`, the cytotoxicity at 10 µM falls from 5.55% to -13.7%.

First: Cc1ncc(CNc2cnccc2CO)s1
Second: CN1CC(C(=O)N(C)Cc2cc(-c3cccnc3)no2)NC1=O (stereo unspecified)
The cytotoxicity at 10 µM of the first is lower: -24.7% for the first, -3.08% for the second.

Compared with `CCc1noc(CN(CCS(C)(=O)=O)C(C)(C)C)n1`, `Cc1nc(N(C)C)nc(NCCc2c[nH]cn2)c1C` is higher in cytotoxicity at 10 µM: -0.718% for the first, 3.12% for the second.

Going from `O=C(Nc1ccc(-n2ccnc2)c(F)c1)C1CCN(C(=O)C2CC2)CC1` to `O=C(NCCn1ccnc1)N1CCN(Cc2ccco2)CC1`, the cytotoxicity at 10 µM rises from 1.21% to 3.94%.

First: C[S+]([O-])CCCNCc1cc(F)ccc1Br (stereo unspecified)
Second: O=C1CCCC2=Nc3nonc3NC(c3ccc(F)cc3F)C12 (stereo unspecified)
The cytotoxicity at 10 µM of the first is lower: 0.732% for the first, 2.43% for the second.

Compared with `Cn1cnc(S(=O)(=O)N2CCSC3(CCCCC3)C2)c1`, `Cc1cnc(N2CCC3(CCCCN3C)C2)nc1` (stereo unspecified) is higher in cytotoxicity at 10 µM: -5.95% for the first, 3.29% for the second.

Compared with `Cc1nc(C(=O)Nc2cc(N3CCNC3=O)ccc2Cl)cs1`, `CN1CC2(CNCCN(C(=O)Nc3ccccc3)C2)CC1=O` (stereo unspecified) is higher in cytotoxicity at 10 µM: -1.33% for the first, 1.26% for the second.

Going from `Cc1nsc(N2CCCN(c3nc(C4CC4)ns3)CC2)n1` to `Cc1nc2ccnn2c(C)c1CCC(=O)N1CCN2CCCCC2C1` (stereo unspecified), the cytotoxicity at 10 µM rises from -11.5% to -8.82%.

Going from `CC[C@H](C)[C@H](N)C(=O)Nc1nc(-c2cnc(N(C)CCO)nc2)cs1` to `CC(CO)NC(=O)Nc1ccc(S(C)(=O)=O)nc1` (stereo unspecified), the cytotoxicity at 10 µM falls from -9.27% to -10.2%.

Going from `Cc1cccc(C)c1C(=O)N1C[C@@H](CN2CCOCC2)[C@@H](CO)C1` to `CCO[C@@H]1C[C@H]2CN(Cc3ccc(C)o3)CCN2C1`, the cytotoxicity at 10 µM falls from 0.0453% to -149%.

Going from `CC1=CC[C@@H]2CN(C(=O)c3ccc(-c4cc[nH]n4)cc3)C[C@@H]2C1` to `Cn1cc(C2CCCN2C(=O)c2cn(-c3ccccc3)nn2)cn1` (stereo unspecified), the cytotoxicity at 10 µM falls from 5.15% to -24%.

Compared with `CN1CCN(S(=O)(=O)c2ccc3c(c2)CN(C(=O)C(C)(C)C)CC3)CC1`, `CNc1nc2c(c(C(=O)N3CCCC3)n1)CN(C(=O)c1cccs1)CC2` is lower in cytotoxicity at 10 µM: -8.91% for the first, -112% for the second.

Going from `CN(Cc1noc2c1CCCC2)C(=O)Nc1cccc(S(N)(=O)=O)c1` to `O=c1c(CN2CCCCC2)coc2ccc(Cl)cc12`, the cytotoxicity at 10 µM rises from -4.32% to -2.56%.

Compared with `CNc1nc2c(c(C(=O)N3CCCC3)n1)CN(C(=O)CCSC)CC2`, `Cc1nccn1CCCC(=O)N1CCCC(c2noc(C(C)C)n2)C1` (stereo unspecified) is higher in cytotoxicity at 10 µM: -114% for the first, -35.8% for the second.

Going from `O=C(NC1CC(=O)N(C2Cc3ccccc3C2)C1)c1csnn1` (stereo unspecified) to `CCCn1ncc(C(=O)N2CCCC(OCc3ccccn3)C2)c1C` (stereo unspecified), the cytotoxicity at 10 µM falls from 2.96% to -0.2%.

First: CC(C(=O)O)N1CC2(CCC1=O)CCN(CCSc1ccccc1)CC2 (stereo unspecified)
Second: Cc1ccc(N2CCCC3(COCCN(c4ncccn4)C3)C2)nn1 (stereo unspecified)
The cytotoxicity at 10 µM of the first is higher: 2.57% for the first, -131% for the second.

Compared with `c1cn(Cc2nnc(C3CCN(C4CCNCC4)CC3)n2C2CC2)cn1`, `O=C(CN1CCN(c2ncccn2)[C@@H]2CS(=O)(=O)C[C@@H]21)N1CCCCC1` is lower in cytotoxicity at 10 µM: 1.74% for the first, -6.82% for the second.

First: Cc1nn(C)c(C)c1C1CCCN1C(=O)CCc1ccco1 (stereo unspecified)
Second: COc1ccc(CN2CCCCC2Cn2nc(C)nc2C)cc1F (stereo unspecified)
The cytotoxicity at 10 µM of the first is lower: -21.5% for the first, -15% for the second.

First: CCc1[nH]ncc1C(=O)N1CCCC(n2cncn2)C1 (stereo unspecified)
Second: Cn1cc(CN2C[C@H]3CN(c4cncnc4)C(=O)[C@H]3C2)cn1
The cytotoxicity at 10 µM of the first is lower: -18.9% for the first, -0.0682% for the second.

First: OC1(CN2CCOC(Cn3cccn3)C2)CCCCC1 (stereo unspecified)
Second: c1ccc(CN2Cc3nccn3CC(Cn3cncn3)C2)nc1 (stereo unspecified)
The cytotoxicity at 10 µM of the first is higher: -6.11% for the first, -141% for the second.

Compared with `Cc1ccc(CN2C[C@@H](N(C)C)[C@H]3OCCC[C@H]32)o1`, `Cc1ncsc1CN1C[C@H](OCC(C)C)[C@H]2OCCC[C@H]21` is lower in cytotoxicity at 10 µM: -136% for the first, -140% for the second.

With `CC(C)NC(=O)c1ccc2nnc(C3CN(C)CCN3C)n2c1` (stereo unspecified) the cytotoxicity at 10 µM was -139%.

Source: ChEMBL document CHEMBL4513216, “Probing the Open Global Health Chemical Diversity Library for Multistage-Active Starting Points for Next-Generation Antimalarials” (ACS Infect Dis, 2020)
